# Results as given in ChEMBL document CHEMBL5126673, “Inhibition of β-Amyloid Aggregation in Alzheimer's Disease: The Key Role of (Pro)electrophilic Warheads” (ACS Med Chem Lett, 2022).
# Calls of active or inactive are those of the source. No cut-off for these calls is given here.
# Experiments:
# [1] = target: T1, Amyloid-beta precursor protein (Homo sapiens, UniProt P05067); test: Inhibition of HFIP-pretreated amyloid beta (1 to 42) (unknown origin) self aggregation after 24 hrs by thioflavin-T fluorescence method
# How it was run: (§1)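 Self-aggregation of 50 μM Aβ42 was measured by ThT fluorescence. Single-point % inhibition used compound at 50 μM (1:1 with Aβ42). IC50 was determined where inhibition exceeded 50%. Values are the mean of two independent experiments, each run in duplicate, ± SEM.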
# [2] = target: T1, Amyloid-beta precursor protein; test: Inhibition of HFIP-pretreated amyloid beta (1 to 42 ) (unknown origin) self aggregation at 50 uM after 24 hrs by thioflavin-T fluorescence method relative to control; how it was run: as §1
# [3] = Electrochemical behavior of compound assessed as half wave redox potential in 0.2 M phosphate buffer using Ag/AgCl reference electrode by cyclic voltammetry; assay type: physicochemical
# [4] = system: SH-SY5Y; test: Cytotoxicity against human SH-SY5Y cells assessed as reduction in cell viability at 5 to 10 uM measured after 24 hrs by MTT assay; assay type: toxicity, cell-based; settings: dose 5-10 µM
# How it was run: (§2)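 Human neuroblastoma SH-SY5Y cells were treated with compound at 5 and 10 μM for 24 h. Viability was read by MTT assay.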
# [5] = Reversible electrochemical behavior of compound assessed as cathodic peak for reconversion of ortho-benzoquinone in 0.2 M phosphate buffer using Ag/AgCl reference electrode by cyclic voltammetry; assay type: physicochemical
# [6] = Electrochemical behavior of compound assessed as anodic peak for oxidation of catechol group in 0.2 M phosphate buffer using Ag/AgCl reference electrode by cyclic voltammetry; assay type: physicochemical
# [7] = target: T1, Amyloid-beta precursor protein; test: Inhibition of HFIP-pretreated amyloid beta (1 to 42 ) (unknown origin) self aggregation assessed as increase in protein oxidation at 50 uM after 24 hrs by LC-MS/MS analysis
# How it was run: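 Aβ42 incubated with or without compound at an equimolar level under the ThT assay conditions. Oxidized Aβ42 was followed by MS as the ratio of the oxidized-Aβ42 signal to the reserpine internal-standard signal, plotted against incubation time.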
# [8] = system: SH-SY5Y; test: Cytotoxicity against human SH-SY5Y cells assessed as reduction in cell viability at 10 uM measured after 24 hrs by MTT assay relative to control; assay type: toxicity, cell-based; how it was run: as §2
# [9] = target: T1, Amyloid-beta precursor protein; test: Inhibition of HFIP-pretreated amyloid beta (1 to 42 ) (unknown origin) self aggregation at 50 uM after 24 hrs by LC-MS/MS analysis relative to control
# How it was run: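 Aβ42 at 50 μM incubated under the ThT assay conditions with or without compound at 50 μM (1:1). Residual monomeric Aβ42 was quantified by MS, and % inhibition was taken against compound-free samples.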
# [10] = target: T1, Amyloid-beta precursor protein; test: Binding affinity to HFIP-pretreated amyloid beta (1 to 42) (unknown origin) assessed as lys16-adduct formation by measuring increase in molecular mass at 50 uM measured up to 6 hrs by LC-MS/MS analysis
# How it was run: (§3)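 Aβ42 at 50 μM co-incubated with test compound at 50 μM (1:1) under the ThT assay conditions. Deconvoluted mass spectra were taken at 0, 6 and 24 h. Adducts were scored as new higher-mass species, i.e. mass increments over Aβ42.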
# [11] = target: T1, Amyloid-beta precursor protein; test: Binding affinity to HFIP-pretreated amyloid beta (1 to 42) (unknown origin) assessed as lys16-adduct formation by measuring increase in molecular mass at 50 uM measured at 24 hrs by LC-MS/MS analysis; how it was run: as §3
# T1 sequence (P05067 whole entry): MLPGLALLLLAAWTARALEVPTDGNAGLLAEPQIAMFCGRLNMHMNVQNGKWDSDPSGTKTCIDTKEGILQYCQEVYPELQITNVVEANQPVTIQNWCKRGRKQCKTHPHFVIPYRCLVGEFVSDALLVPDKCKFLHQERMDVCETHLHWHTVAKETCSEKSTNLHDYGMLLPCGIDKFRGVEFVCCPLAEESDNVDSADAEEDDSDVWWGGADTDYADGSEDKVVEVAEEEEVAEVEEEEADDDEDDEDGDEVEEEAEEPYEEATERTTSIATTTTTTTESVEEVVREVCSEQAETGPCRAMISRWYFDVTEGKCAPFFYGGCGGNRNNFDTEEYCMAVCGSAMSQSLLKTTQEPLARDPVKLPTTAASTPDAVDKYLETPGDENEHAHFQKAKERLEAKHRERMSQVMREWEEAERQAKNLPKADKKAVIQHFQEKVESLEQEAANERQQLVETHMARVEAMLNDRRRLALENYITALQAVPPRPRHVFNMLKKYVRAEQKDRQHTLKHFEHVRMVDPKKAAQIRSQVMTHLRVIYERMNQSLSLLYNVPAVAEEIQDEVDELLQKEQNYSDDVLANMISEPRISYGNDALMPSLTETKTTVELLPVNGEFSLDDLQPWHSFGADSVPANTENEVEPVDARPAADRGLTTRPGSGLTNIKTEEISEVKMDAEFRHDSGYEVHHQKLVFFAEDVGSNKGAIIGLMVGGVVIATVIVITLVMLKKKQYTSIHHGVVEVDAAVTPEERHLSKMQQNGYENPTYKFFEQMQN
SMILES,IC50 [1] [µM],inhibition [2] [%],Activity [3] [V],Activity [4],Activity [5],Ep [6] [V],inhibition [7],Activity [8] [%],inhibition [9] [%],Activity [10] [Da],Activity [11] [Da]
CCCSC(=O)/C=C/c1ccc(O)c(O)c1,3.99,> 90,0.1,Non-Toxic,Active,0.19,,,,,
CCCSC(=O)/C=C/c1cc(O)ccc1O,,> 90,0.1,,Active,0.32,Active,> 50,43.6,232,268
CCCSC(=O)/C=C/c1cc(O)cc(O)c1,,< 10,0.66,Non-Toxic,Active,0.76,,,< 10,,
